Our source for the MIC, IC50 and GI50 values is ChEMBL document CHEMBL4270612, “Discovery of dual GyrB/ParE inhibitors active against Gram-negative bacteria” (Eur J Med Chem, 2018).

Converted amounts (≈) assume the structure as drawn.

For orientation: MIC means the smallest concentration in the dilution series that meets the test's criterion for growth inhibition. Lower therefore signals inhibition by little substance. A word on the IC50: it is the concentration at which inhibition is half-maximal. A high value points to weaker potency in that assay. By GI50 is commonly meant the concentration that inhibits growth by half. High values mean lower sensitivity of the cells, low ones greater sensitivity of the cells.

In the first data set the test system is Acinetobacter baumannii. Nature of the data set: Antibacterial activity against Acinetobacter baumannii ARC3492 after 24 hrs by broth microdilution method. The class given is functional. The note with it: ARC3492, 24 h. Put shortly:
(§1)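 Broth microdilution per CLSI. Bacterial suspension adjusted to 1×10^6 CFU/mL in cation-adjusted Mueller–Hinton broth and mixed 1:1 with 2-fold serial compound dilutions. Plates incubated at 35 °C with shaking at 140 rpm for 24 h.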
On the technique in general: Broth dilution looks for growth in wells or tubes with falling amounts of substance.
`CCNC(=O)Nc1cc(-c2nc(C3CC3)cs2)c(-c2cc(-c3n[nH]c(=O)o3)cnc2N2C3CCC2CN(C)C3)cn1` registered an MIC of 1 µg/mL (≈ 1.74 µM).

The next data set deals with Pseudomonas aeruginosa. Nature of the data set: Antibacterial activity against Pseudomonas aeruginosa ARC3729 after 24 hrs by broth microdilution method. The format is functional. To be noted: ARC3729, 24 h. In a few lines: (§2)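 Broth microdilution per CLSI. Bacterial suspension adjusted to 1×10^6 CFU/mL in cation-adjusted Mueller–Hinton broth and mixed 1:1 with 2-fold serial compound dilutions. Final DMSO 2.5% v/v. Plates incubated at 35 °C with shaking at 140 rpm for 24 h.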
Regarding `CCNC(=O)Nc1cc(-c2nc(C3CC3)cs2)c(-c2cc(-c3n[nH]c(=O)o3)cnc2N2C3CCC2CN(C)C3)cn1`, 4 µg/mL (≈ 6.97 µM) was the least that counted as inhibitory (MIC).

A further data set has as its system Acinetobacter baumannii. Briefly: Antibacterial activity against Acinetobacter baumannii ARC3657 after 24 hrs by broth microdilution method. The class given is functional. The note with it: ARC3657, 24 h. Put shortly: as §2
On to `CCNC(=O)Nc1cc(-c2nc(C3CC3)cs2)c(-c2cc(-c3n[nH]c(=O)o3)cnc2N2C3CCC2CN(C)C3)cn1`, for which 2 µg/mL (≈ 3.49 µM) was the least that counted as inhibitory (MIC).

The subject of the next data set is Staphylococcus aureus. Briefly: Antibacterial activity against methicillin-resistant Staphylococcus aureus USA100 after 24 hrs by broth microdilution method. The format is functional. The note with it: USA100, 24 h. Put shortly: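 Broth microdilution per CLSI. Bacterial suspensions adjusted to 1×10^6 CFU/mL in cation-adjusted Mueller–Hinton broth, mixed 1:1 with 2-fold serial compound dilutions (final DMSO 2.5% v/v). Incubation 35 °C, 140 rpm, 24 h.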
`CCNC(=O)Nc1cc(-c2nc(C3CC3)cs2)c(-c2cc(-c3n[nH]c(=O)o3)cnc2N2C3CCC2CN(C)C3)cn1` registered an MIC of under 0.06 µg/mL.

For a further data set, the system named is Klebsiella pneumoniae. Nature of the data set: Antibacterial activity against Klebsiella pneumoniae ARC1865 after 24 hrs by broth microdilution method. The class given is functional. To be noted: ARC1865, 24 h. Put shortly:
as §2
With `CCNC(=O)Nc1cc(-c2nc(C3CC3)cs2)c(-c2cc(-c3n[nH]c(=O)o3)cnc2N2C3CCC2CN(C)C3)cn1`, the MIC came out at 16 µg/mL (≈ 27.9 µM).

In the next data set the test system is Escherichia coli. Nature of the data set: Antibacterial activity against tolC deficient Escherichia coli after 24 hrs by broth microdilution method. The class given is functional.
Details: not given
In a few lines: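 Broth microdilution per CLSI guidelines. Inoculum adjusted to 1×10^6 CFU/mL in cation-adjusted Mueller–Hinton broth, added 1:1 to 2-fold serial compound dilutions; final DMSO 2.5% v/v. Plates incubated 35 °C, 140 rpm, 24 h.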
Compound `CCNC(=O)Nc1cc(-c2nc(C3CC3)cs2)c(-c2cc(-c3n[nH]c(=O)o3)cnc2N2C3CCC2CN(C)C3)cn1` showed an MIC of 0.11 µg/mL (≈ 0.192 µM).

Another data set has as its system Pseudomonas aeruginosa. Briefly: Antibacterial activity against Pseudomonas aeruginosa ARC3611 after 24 hrs by broth microdilution method. The format is functional. The note with it: ARC3611, 24 h. In a few lines: as §2
In turn, `CCNC(=O)Nc1cc(-c2nc(C3CC3)cs2)c(-c2cc(-c3n[nH]c(=O)o3)cnc2N2C3CCC2CN(C)C3)cn1` had an MIC of 4 µg/mL (≈ 6.97 µM).

A further data set concerns Pseudomonas aeruginosa. Nature of the data set: Antibacterial activity against Pseudomonas aeruginosa ARC4063 after 24 hrs by broth microdilution method. The format is functional. The note with it: ARC4063, 24 h. Put shortly: as §1
Compound `CCNC(=O)Nc1cc(-c2nc(C3CC3)cs2)c(-c2cc(-c3n[nH]c(=O)o3)cnc2N2C3CCC2CN(C)C3)cn1` registered an MIC of 4 µg/mL (≈ 6.97 µM).

A further data set concerns Acinetobacter baumannii. Briefly: Antibacterial activity against Acinetobacter baumannii ARC3495 after 24 hrs by broth microdilution method. The note with it: ARC3495, 24 h. The format is functional. Put shortly: as §2
`CCNC(=O)Nc1cc(-c2nc(C3CC3)cs2)c(-c2cc(-c3n[nH]c(=O)o3)cnc2N2C3CCC2CN(C)C3)cn1` showed an MIC of 0.5 µg/mL (≈ 0.872 µM).

A further data set has as its target DNA gyrase subunit B (Escherichia coli, UniProt P0AES6). Nature of the data set: Inhibition of Escherichia coli GyrB (1 to 220 residues) expressed in Escherichia coli BL21(DE3).
Details: not given
`CCNC(=O)Nc1cc(-c2nc(C3CC3)cs2)c(-c2cc(-c3n[nH]c(=O)o3)cnc2N2C3CCC2CN(C)C3)cn1` came in with an IC50 of 2 nM.

In another data set the test system is Acinetobacter baumannii. Nature of the data set: Antibacterial activity against Acinetobacter baumannii ARC2675 after 24 hrs by broth microdilution method. The class given is functional. The note with it: ARC2675, 24 h. In a few lines:
as §1
`CCNC(=O)Nc1cc(-c2nc(C3CC3)cs2)c(-c2cc(-c3n[nH]c(=O)o3)cnc2N2C3CCC2CN(C)C3)cn1` gave a minimum inhibitory concentration (MIC) of 2 µg/mL (≈ 3.49 µM).

In the next data set the test system is Pseudomonas aeruginosa. Nature of the data set: Antibacterial activity against Pseudomonas aeruginosa ARC3511 after 24 hrs by broth microdilution method. The format is functional. To be noted: ARC3511, 24 h. In a few lines:
as §1
`CCNC(=O)Nc1cc(-c2nc(C3CC3)cs2)c(-c2cc(-c3n[nH]c(=O)o3)cnc2N2C3CCC2CN(C)C3)cn1`: the lowest concentration to inhibit growth (MIC) was 1 µg/mL (≈ 1.74 µM).

In the next data set the test system is Acinetobacter baumannii. Briefly: Antibacterial activity against Acinetobacter baumannii ARC2779 after 24 hrs by broth microdilution method. The format is functional. The note with it: ARC2779, 24 h. In a few lines:
as §2
Take `CCNC(=O)Nc1cc(-c2nc(C3CC3)cs2)c(-c2cc(-c3n[nH]c(=O)o3)cnc2N2C3CCC2CN(C)C3)cn1`: the MIC amounted to 1 µg/mL (≈ 1.74 µM).

Another data set relates to Acinetobacter baumannii. Briefly: Antibacterial activity against Acinetobacter baumannii ARC2674 after 24 hrs by broth microdilution method. The note with it: ARC2674, 24 h. The class given is functional. In a few lines:
as §2
Regarding `CCNC(=O)Nc1cc(-c2nc(C3CC3)cs2)c(-c2cc(-c3n[nH]c(=O)o3)cnc2N2C3CCC2CN(C)C3)cn1`, inhibition of growth (MIC) required 4 µg/mL (≈ 6.97 µM).

Another data set concerns Acinetobacter baumannii. Briefly: Antibacterial activity against Acinetobacter baumannii ARC3485 after 24 hrs by broth microdilution method. The format is functional. To be noted: ARC3485, 24 h. Put shortly:
as §2
Take `CCNC(=O)Nc1cc(-c2nc(C3CC3)cs2)c(-c2cc(-c3n[nH]c(=O)o3)cnc2N2C3CCC2CN(C)C3)cn1`: the MIC came out at 2 µg/mL (≈ 3.49 µM).

For another data set, the system named is Acinetobacter baumannii. Nature of the data set: Antibacterial activity against Acinetobacter baumannii ARC3513 after 24 hrs by broth microdilution method. The format is functional. The note with it: ARC3513, 24 h. Put shortly: as §2
`CCNC(=O)Nc1cc(-c2nc(C3CC3)cs2)c(-c2cc(-c3n[nH]c(=O)o3)cnc2N2C3CCC2CN(C)C3)cn1` displayed an MIC of 4 µg/mL (≈ 6.97 µM).

Test system in the next data set: not listed separately
Nature of the data set: Growth inhibition of human A549 cells. The class given is cell-based.
Details: not given
`CCNC(=O)Nc1cc(-c2nc(C3CC3)cs2)c(-c2cc(-c3n[nH]c(=O)o3)cnc2N2C3CCC2CN(C)C3)cn1` registered a GI50 of over 25000 nM.

Another data set deals with Acinetobacter baumannii. Nature of the data set: Antibacterial activity against Acinetobacter baumannii ARC2782 after 24 hrs by broth microdilution method. The class given is functional. The note with it: ARC2782, 24 h. In a few lines:
as §2
Compound `CCNC(=O)Nc1cc(-c2nc(C3CC3)cs2)c(-c2cc(-c3n[nH]c(=O)o3)cnc2N2C3CCC2CN(C)C3)cn1` registered an MIC of 1 µg/mL (≈ 1.74 µM).

Another data set deals with Acinetobacter baumannii. Briefly: Antibacterial activity against Acinetobacter baumannii ARC3493 after 24 hrs by broth microdilution method. The class given is functional. To be noted: ARC3493, 24 h. In a few lines: as §2
Take `CCNC(=O)Nc1cc(-c2nc(C3CC3)cs2)c(-c2cc(-c3n[nH]c(=O)o3)cnc2N2C3CCC2CN(C)C3)cn1`: 1 µg/mL (≈ 1.74 µM) was the least that counted as inhibitory (MIC).

Another data set relates to Acinetobacter baumannii. Briefly: Antibacterial activity against Acinetobacter baumannii ARC2728 after 24 hrs by broth microdilution method. The class given is functional. The note with it: ARC2728, 24 h. In a few lines:
as §2
As to `CCNC(=O)Nc1cc(-c2nc(C3CC3)cs2)c(-c2cc(-c3n[nH]c(=O)o3)cnc2N2C3CCC2CN(C)C3)cn1`, the MIC turned out to be 1 µg/mL (≈ 1.74 µM).

For another data set, the system named is Pseudomonas aeruginosa. Nature of the data set: Antibacterial activity against Pseudomonas aeruginosa ARC3727 after 24 hrs by broth microdilution method. The format is functional. To be noted: ARC3727, 24 h. Put shortly: as §1
Compound `CCNC(=O)Nc1cc(-c2nc(C3CC3)cs2)c(-c2cc(-c3n[nH]c(=O)o3)cnc2N2C3CCC2CN(C)C3)cn1` yielded an MIC of 4 µg/mL (≈ 6.97 µM).

The subject of the next data set is Escherichia coli. Nature of the data set: Antibacterial activity against Escherichia coli after 24 hrs by broth microdilution method. The format is functional.
Details: not given
In a few lines: as §2
The compound `CCNC(=O)Nc1cc(-c2nc(C3CC3)cs2)c(-c2cc(-c3n[nH]c(=O)o3)cnc2N2C3CCC2CN(C)C3)cn1` registered an MIC of 0.57 µg/mL (≈ 0.994 µM).
